Experimental data as given in ChEMBL document CHEMBL1126204, “Nucleic acid related compounds. 74. Synthesis and biological activity of 2'(and 3')-deoxy-2'(and 3')-methylenenucleoside analogues that function as mechanism-based inhibitors of S-adenosyl-L-homocysteine hydrolase and/or ribonucleotide reductase” (J Med Chem, 1992).

Experiments:
[1] = system: MT4; assay: In vitro inhibition of MT-4 (Human T-lymphocyte) cell proliferation.; format: functional, cell-based
How it was run: (§1)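 Human Molt/4F, MT-4, and Raji cells (wild-type, TK⁻ or dCK⁻) in RPMI-1640 with 10% inactivated FCS, 2 mM L-glutamine and 0.075% NaHCO₃, seeded at 7.5 × 10⁵ cells/mL with compound (0.001–500 µM). Incubated 3 days at 37 °C in humidified CO₂; viable cells counted by Coulter counter. IC₅₀ = 50% reduction in viable cells; means of 2–4 independent experiments.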

[2] = system: L1210; assay: In vitro inhibition of L1210 (murine leukemia) cell proliferation.; format: functional, cell-based; conditions: Mus musculus
How it was run: (§2)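 Murine FM3A or L1210 cells in Eagle's MEM with 10% inactivated FCS, 2 mM L-glutamine and 0.075% NaHCO₃, seeded at 5 × 10⁵ cells/mL with compound (0.001–500 µM). After 2 days at 37 °C in humidified CO₂, viable cells were counted with a Coulter counter. IC₅₀ = 50% fewer viable cells; mean of 2–4 experiments.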

[3] = In vitro inhibition of FM3A (murine carcinoma) cell proliferation.; format: functional; conditions: Mus musculus; how it was run: as §2
[4] = In vitro inhibition of Molt/4f (Human T-lymphoblast) cell proliferation.; format: functional; how it was run: as §1
[5] = Concentration required to inhibit the proliferation of human T-lymphocyte CEM/AK-(Ado kinase deficient) cells by 50%; format: functional
How it was run: (§3)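 Wild-type CEM and kinase-deficient sublines (AK⁻, dCK⁻, AK⁻/dCK⁻) grown in RPMI-1640 with 10% inactivated FCS, 2 mM L-glutamine and 0.075% NaHCO₃. Cells were exposed to compound at 0.001–500 µM for 3 days at 37 °C in humidified CO₂. Viable cells counted by Coulter counter; IC₅₀ = 50% reduction in viable cells. Mean of 2–4 independent experiments.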

[6] = Concentration required to inhibit the proliferation of human T-lymphocyte CEM/AK-/dCK-(Ado and dCyd kinase deficient) cells by 50%; format: functional; how it was run: as §3
[7] = Concentration required to inhibit the proliferation of human T-lymphocyte CEM/dCK-(dCyd kinase deficient) cells by 50%; format: functional; how it was run: as §3
[8] = system: CEM (Homo sapiens); assay: Concentration required to inhibit the proliferation of human T-lymphocyte CEM/o cells by 50%
[9] = system: L1210; assay: Concentration required to inhibit the proliferation of L1210 murine leukemia cell line by 50% in presence exogenous necleoside Guo (50 uM).; format: functional, cell-based; conditions: Mus musculus
How it was run: (§4)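 L1210 murine leukemia cells in Eagle's MEM with 10% inactivated fetal calf serum, 2 mM L-glutamine and 0.075% NaHCO₃. 5 × 10⁵ cells/mL were exposed to test compound (0.001–500 µM) together with the stated exogenous nucleoside at subtoxic level. Incubated 2 days at 37 °C in humidified CO₂. Viable cells were counted by Coulter counter. IC₅₀ = 50% reduction in viable cell number; mean of 2–4 independent experiments.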

[10] = system: L1210; assay: Antitumor activity in mice bearing L1210 murine leukemia cell line at a dose of 100 mg/kg/day.; format: functional, Mus musculus
How it was run: (§5)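 DBA/2 mice (20 g) inoculated ip with 10⁶ L1210 leukemia cells; test agent given ip once daily for 5 successive days beginning 1 day after inoculation, dissolved in Eagle's MEM containing 2.5% Tween (250 μL injection). Untreated tumor-bearing controls; read-out mean survival time in days, 7–15 mice per group.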

[11] = system: L1210; assay: Concentration required to inhibit the proliferation of L1210 murine leukemia cell line by 50% in presence exogenous necleoside Ado (100 uM).; format: functional, cell-based; conditions: Mus musculus, in the assay text read “1000 uM” for “100 uM”; how it was run: as §4
[12] = system: L1210; assay: Antitumor activity in mice bearing L1210 murine leukemia cell line at a dose of 50 mg/kg/day.; format: functional, Mus musculus; how it was run: as §5
[13] = Concentration required to inhibit the proliferation of human T-lymphocyte CEM cells by 50% in presence exogenous necleoside Ado+dCyd (100 uM).; format: functional, cell-based; conditions: CCRF-CEM, in the assay text read “1000 uM” for “100 uM”
How it was run: (§6)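 CEM human T-lymphocytes in RPMI-1640 with 10% inactivated FCS, 2 mM L-glutamine and 0.075% NaHCO₃. Test compound (0.001–500 µM) was co-added with the stated subtoxic exogenous nucleoside(s). Incubated 3 days at 37 °C in humidified CO₂, then viable cells counted by Coulter counter. IC₅₀ is the level giving 50% fewer viable cells; means of 2–4 independent experiments.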

[14] = Concentration required to inhibit the proliferation of human T-lymphocyte CEM cells by 50% in presence exogenous necleoside Ado (100 uM).; format: functional, cell-based; conditions: CCRF-CEM, in the assay text read “1000 uM” for “100 uM”; how it was run: as §6
[15] = Concentration required to inhibit the proliferation of human T-lymphocyte CEM cells by 50% in presence exogenous necleoside dCyd (100 uM).; format: functional, cell-based; conditions: CCRF-CEM, in the assay text read “1000 uM” for “100 uM”; how it was run: as §6
[16] = system: CCRF-CEM; assay: (§7) Concentration required to inhibit the proliferation of human T-lymphocyte CEM/o cells by 50%; format: functional, cell-based; how it was run: as §3
[17] = system: L1210; assay: Concentration required to inhibit the proliferation of L1210 murine leukemia cell line by 50% in presence exogenous necleoside dCyd (100 uM).; format: functional, cell-based; conditions: Mus musculus, in the assay text read “1000 uM” for “100 uM”; how it was run: as §4
[18] = system: L1210; assay: Antitumor activity in mice bearing L1210 murine leukemia cell line at a dose of 25 mg/kg/day.; format: functional, Mus musculus; how it was run: as §5
[19] = system: L1210; assay: Concentration required to inhibit the proliferation of L1210 murine leukemia cell line by 50% in presence exogenous necleosides dCyd+Ado (100 uM).; format: functional, cell-based; conditions: Mus musculus, in the assay text read “1000 uM” for “100 uM”; how it was run: as §4
[20] = system: L1210; assay: Antitumor activity in mice bearing L1210 murine leukemia cell line at a dose of 12.5 mg/kg/day.; format: functional, Mus musculus; how it was run: as §5
[21] = system: Raji; assay: Inhibition of human tumor B-lymphoblast Raji/dCK-(dcyd kinase deficient) cell proliferation; format: functional, cell-based; how it was run: as §1
[22] = system: Raji; assay: Inhibition of human tumor B-lymphoblast Raji/TK-(thymidine kinase deficient) cell proliferation; format: functional, cell-based; how it was run: as §1
[23] = organism: Homo sapiens; assay: Concentration required to inhibit the proliferation of human T-lymphocyte CEM/dCK-(dcyd kinase deficient) cells by 50%; format: functional; how it was run: as §3
[24] = organism: Homo sapiens; assay: as §7; format: functional; how it was run: as §3
[25] = system: Raji; assay: Inhibition of human tumor B-lymphoblast Raji/O cell proliferation; format: functional, cell-based; how it was run: as §1

SMILES | IC50 [1] | IC50 [2] | IC50 [3] | IC50 [4] | also measured
C=C1[C@H](n2cnc3c(N)ncnc32)O[C@H](CO)[C@H]1O | 131 µM | 65 µM | 232 µM | > 500 µM | –
C=C1[C@@H](O)[C@H](n2cnc3c(N)nc(N)nc32)O[C@@H]1CO | > 200 µM | > 200 µM | > 200 µM | > 200 µM | IC50 [5]: > 500 µM; IC50 [6]: > 500 µM; IC50 [7]: > 500 µM; IC50 [8]: > 500 µM
C=C1[C@H](n2cnc3c(O)nc(N)nc32)O[C@H](CO)[C@H]1O | 150 µM | 8.5 µM | 102 µM | 22 µM | IC50 [9]: 51 µM; Mean survival time [10]: 2 days; IC50 [11]: 55 µM; IC50 [5]: 36 µM; Mean survival time [12]: 5.3 days; IC50 [13]: 136 µM; IC50 [14]: 25 µM; IC50 [6]: 201 µM; IC50 [15]: 136 µM; IC50 [16]: 9.4 µM; IC50 [17]: 17 µM; Mean survival time [18]: 7.5 days; IC50 [7]: 221 µM; IC50 [19]: 75 µM; Mean survival time [20]: 7.5 days
C=C1[C@@H](O)[C@H](n2cnc3c(N(C)C)nc(N)nc32)O[C@@H]1CO | > 500 µM | > 500 µM | > 500 µM | > 500 µM | –
C=C1[C@@H](O)[C@H](n2cnc3c(N)ncnc32)O[C@@H]1CO | 43 µM | 228 µM | 466 µM | > 500 µM | –
C=C1[C@H](n2cnc3c(Cl)nc(N)nc32)O[C@H](CO)[C@H]1O | 176 µM | 10 µM | 50 µM | 22 µM | –
C=C1[C@H](n2cnc3c(SC)nc(N)nc32)O[C@H](CO)[C@H]1O | > 500 µM | > 500 µM | > 500 µM | > 500 µM | –
C=C1[C@H](n2cnc3c(N(C)C)nc(N)nc32)O[C@H](CO)[C@H]1O | > 500 µM | 454 µM | > 500 µM | 335 µM | –
C=C1[C@H](n2cnc3c(OC)nc(N)nc32)O[C@H](CO)[C@H]1O | 180 µM | 10 µM | 41 µM | 23 µM | –
C=C1[C@@H](O)[C@H](n2cnc3c(Cl)nc(N)nc32)O[C@@H]1CO | > 500 µM | 441 µM | 469 µM | > 500 µM | –
C=C1[C@@H](O)[C@H](n2ccc(N)nc2=O)O[C@@H]1CO | 121 µM | 378 µM | > 500 µM | 172 µM | IC50 [21]: > 500 µM; IC50 [22]: 52 µM; IC50 [23]: > 500 µM; IC50 [24]: 63 µM; IC50 [25]: 33 µM
